The source made the active and inactive calls. The rule behind the calls is not given here.
Key:
SAS = assay: Cytotoxicity against human SAS cells assessed as growth inhibition; type: functional, cell-based
AGS = assay: Cytotoxicity against human AGS cells assessed as growth inhibition; type: functional, cell-based
SK-HEP1 = assay: Cytotoxicity against human SKHEP1 cells assessed as growth inhibition; type: functional, cell-based
A549 = assay: Cytotoxicity against human A549 cells assessed as growth inhibition; type: functional, cell-based
[1] = Cytotoxicity against human CE81T cells assessed as growth inhibition; type: functional, cell-based
PC-3 = assay: Cytotoxicity against human PC3 cells assessed as growth inhibition; type: functional, cell-based
[2] = Cytotoxicity against human BT-483 cells assessed as growth inhibition; type: functional, cell-based
HeLa = assay: Cytotoxicity against human HeLa cells assessed as growth inhibition; type: functional, cell-based
[3] = target: T1, Tubulin alpha (Homo sapiens) (UniProt P0DPH7+P68366+Q71U36+P68363+Q9BQE3+Q6PEY2+A6NHL2+Q9NY65); assay: Binding affinity to Tubulin alpha/beta in human BT-483 cells assessed as microtubule depolymerization at 3.6 uM after 6 hrs by immunofluorescence analysis; type: cell-based
BT-483 [4] = assay: Induction of DNA damage in human BT-483 cells assessed as gamma H2AX phosphorylation at Ser139 at 1 uM after 24 hrs by Western blot analysis; type: functional, cell-based
Procedure, shortened: (§1)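 BT483 cells treated 24 h with vehicle (1% DMSO) or compound at various concentrations, PBS-washed and lysed. 50 μg protein run on 15% SDS-PAGE, transferred to PVDF, blocked overnight at 4 °C in 5% nonfat milk. Probed 2 h at room temperature with monoclonal anti-Caspase-3, anti-PARP, anti-phospho-γ-H2AX or anti-β-actin, then secondary IgG (1:5000). ECL detection. Irinotecan served as positive control.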

BT-483 [5] = assay: Induction of apoptosis in human BT-483 cells assessed as increase in caspase 3 activity at 1 uM after 24 hrs by Western blot analysis; type: functional, cell-based; procedure, shortened: as §1
[6] = Cell cycle arrest in human BT-483 cells assessed as accumulation of cells at subG1 phase at 0.2 uM after 24 hrs by flow cytometric analysis; type: functional, cell-based
Procedure, shortened: (§2)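 BT-483 cells exposed to DMSO or 0.2 μM compound for 12 and 24 h, harvested, PBS-rinsed, fixed in 80% ethanol and stored at -20 °C. DNA-fluorescence flow cytometry used for cell cycle distribution, including G2/M and sub-G1 fractions.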

BT-483 [7] = assay: Induction of apoptosis in human BT-483 cells assessed as PARP cleavage at 1 uM after 24 hrs by Western blot analysis; type: functional, cell-based; procedure, shortened: as §1
BT-483 [8] = assay: Antitumor activity against human BT-483 cells xenografted in nude mouse assessed as decrease in tumor growth at 20 mg/kg/day, ip for 2 weeks measured every 3 days by caliper analysis; type: functional, organism-based
Procedure, shortened: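 Nude mice (male, 6–8 weeks, 20–25 g, SPF) inoculated s.c. in left flank with 1×10^6 BT483 cells in 50% matrigel. Treatment began at tumor volume ~20 mm³: i.p. daily for 2 weeks versus DMSO vehicle (n = 5 vehicle, n = 6 treated). Caliper measurement every 3 days from first dose; volume = width × length × height. Mean ± SEM.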

[9] = target: T1, Tubulin alpha (Homo sapiens); assay: Binding affinity to Tubulin alpha/beta in human BT-483 cells assessed as microtubule depolymerization at 1 uM after 6 hrs by immunofluorescence analysis; type: cell-based
Procedure, shortened: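 BT483 cells held at 4 °C for 4 h to depolymerize microtubules, then incubated at 37 °C for 6 h in medium with DMSO or 1 μM compound. Cells fixed, immunostained with anti-tubulin antibody to view microtubule distribution; nuclei counterstained with DAPI.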

[10] = Cell cycle arrest in human BT-483 cells assessed as accumulation of cells at G2/M phase at 0.2 uM after 12 hrs by flow cytometric analysis; type: functional, cell-based; procedure, shortened: as §2
BT-483 [11] = assay: Induction of DNA damage in human BT-483 cells assessed as gamma H2AX phosphorylation at Ser139 at 1 to 10 uM after 24 hrs by Western blot analysis; type: functional, cell-based; procedure, shortened: as §1

| SMILES | IC50 (SAS) [µM] | IC50 (AGS) [µM] | IC50 (SK-HEP1) [µM] | IC50 (A549) [µM] | IC50 [1] [µM] | IC50 (PC-3) [µM] | IC50 [2] [µM] | IC50 (HeLa) [µM] | Activity [3] | Activity (BT-483 [4]) | Activity (BT-483 [5]) | Activity [6] | Activity (BT-483 [7]) | Activity (BT-483 [8]) | Activity [9] | Activity [10] | Activity (BT-483 [11]) |
| --- | --- | --- | --- | --- | --- | --- | --- | --- | --- | --- | --- | --- | --- | --- | --- | --- | --- |
| COc1cc(C#C/C=C\C#Cc2ccccc2[N+](=O)[O-])cc(OC)c1OC | 1.37 | 4.66 | 1.34 | 5.71 | 6.91 | 4.56 | 4.24 | 1.89 | – | – | – | – | – | – | – | – | – |
| COc1cc(C#C/C=C\C#Cc2ccccc2SC)cc(OC)c1OC | 12.8 | 9.53 | 13.3 | 11.7 | 13.9 | 17.4 | 15.2 | 15.9 | – | – | – | – | – | – | – | – | – |
| Nc1ccccc1C#C/C=C\C#Cc1ccccc1C(F)(F)F | 5.83 | 8.24 | 6.68 | 6.57 | 2.91 | 8.26 | 8.56 | 5.49 | Active | – | – | – | – | – | – | – | – |
| COc1ccccc1C#C/C=C\C#Cc1cc(OC)c(OC)c(OC)c1 | 9.88 | 0.78 | 0.34 | 0.52 | 6.95 | 0.62 | 1.23 | 0.57 | – | – | – | – | – | – | – | – | – |
| CCc1c2c(nc3ccc(OC(=O)N4CCC(N5CCCCC5)CC4)cc13)-c1cc3c(c(=O)n1C2)COC(=O)[C@]3(O)CC | – | – | – | – | – | – | – | – | – | Active | – | – | – | – | – | – | – |
| COc1cc2c(c(OC)c1OC)-c1ccc(OC)c(=O)cc1[C@@H](NC(C)=O)CC2 [COLCHICINE] | 3.5 | 0.05 | 0.78 | 0.07 | 1.78 | 0.06 | 1.45 | 0.66 | – | – | – | – | – | – | – | – | – |
| COc1cc(C#C/C=C\C#Cc2ccccn2)cc(OC)c1OC | 1.16 | 0.13 | 0.43 | 3.99 | 6.87 | 0.51 | 0.86 | 0.39 | – | – | Active | Active | Active | Active | Active | Active | Active |
| COc1cc(C#C/C=C\C#Cc2ccccc2N)cc(OC)c1OC | 4.53 | 0.98 | 0.2 | 0.57 | 8.98 | 0.73 | 1.98 | 0.64 | – | – | – | – | – | – | – | – | – |
| COc1cc(C#C/C=C\C#Cc2ccccc2C#N)cc(OC)c1OC | 10.6 | 4.56 | 1.2 | 0.79 | 6.39 | 8.68 | 10.5 | 1.07 | – | – | – | – | – | – | – | – | – |
| COc1ccc(C#C/C=C\C#Cc2cc(OC)c(OC)c(OC)c2)c([N+](=O)[O-])c1 | 0.65 | 2.78 | 4.28 | 5.95 | 6.32 | 3.79 | 4.53 | 2.26 | – | – | – | – | – | – | – | – | – |
| COc1ccc(C#C/C=C\C#Cc2cc(OC)c(OC)c(OC)c2)c(OC)c1 | – | – | 14.4 | – | 17.4 | 22.9 | – | 12.8 | – | – | – | – | – | – | – | – | – |
| COc1cc(C#C/C=C\C#Cc2cc(C(F)(F)F)ccc2N)cc(OC)c1OC | 15.8 | – | 28.3 | 12.4 | 21 | – | 21.2 | 24.8 | – | – | – | – | – | – | – | – | – |
| COc1ccc(C#C/C=C\C#Cc2cc(OC)c(OC)c(OC)c2)c(N)c1 | 12.3 | 5.75 | 5.23 | 6.42 | 30 | 11.7 | 9.56 | 5 | – | – | – | – | – | – | – | – | – |

From ChEMBL document CHEMBL2331259, “Design, synthesis, biological evaluation and molecular modeling studies of 1-aryl-6-(3,4,5-trimethoxyphenyl)-3(Z)-hexen-1,5-diynes as a new class of potent antitumor agents” (Eur J Med Chem, 2013)
